Marks after values point to notes of the source that are not given here.

What all share (assay type): cell-based
Data set [1] concerns Salmonella typhimurium TA1535. Description: Cytotoxicity in liquid medium. The conditions noted are these: mean ± SEM. The procedure, abridged:
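TA1535 was grown in broth microdilution with test compound at 25, 50 or 100 µM. Viability was expressed as % of untreated control (mean ± SEM), triplicate.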

In data set [2] the test system is Salmonella typhimurium TA1535. The data set is described as follows: Ames Salmonella/microsomal mutagenicity assay. The settings on record: presence of S9 mix, spontaneous 67.0±6.1.
For data set [3], the system named is Salmonella typhimurium TA1535. The data set is described as follows: Antimutagenicity assay against sodium azide. The conditions noted are these: for NaN3 mutagenicity (revertant colonies/plate; mean ± SEM): NaN3 2 μg/plate, spontaneous 29.3±5.3; for Mutant frequency (sodium azide): mutant colonies/viable colonies. The procedure, abridged:
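TA1535 was exposed to test compound at 10 or 20 µM with NaN₃ (2 µg/plate) in two schemes. In pre-exposure, compound and bacteria were shaken 30 min at 37°C before mutagen was added. In co-exposure, bacteria, mutagen and compound were incubated together 30 min at 37°C. Cells were then plated on minimal glucose agar, and revertants counted at 48 h, in triplicate. Mutant frequency = mutant colonies/viable colonies.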

The subject of data set [4] is Salmonella typhimurium TA1535. The data set is described as follows: Antimutagenicity assay against benzo[a]pyrene with S9 mix. The conditions noted are these: for B[a]P mutagenicity (revertant colonies/plate; mean ± SEM): B[a]P 20 μM + S9 mix, spontaneous 105.0±13.1; for Mutant frequency (benzo[a]pyrene): mutant colonies/viable colonies; for Antimutagenic potential against B[a]P: low concentration investigated.

With `N#Cc1ccc(-c2ccc(-c3cccs3)o2)c(F)c1` [Compound 4c, 3-Fluoro-4-(5-(thiophen-2-yl)furan-2-yl)benzonitrile], the results for the “Viability at fluoroarylbichalcophene concentrations (% of control)” value (“Viability … (% of control)” below) in data set [1] (25 μM), in data set [1] (50 μM) and in data set [1] (100 μM) were 104.7±11.6 % of control, 61.0±7.0 ^a % of control and 2.7±0.4 ^a % of control, respectively. Besides, the “Fluoroarylbichalcophene mutagenicity (revertant colonies/plate; mean ± SEM)” value was found to be 65.3±5.4 revertant colonies/plate in data set [2] (10 μM) and 68.7±5.5 revertant colonies/plate in data set [2] (20 μM). For the same compound, the “NaN3 mutagenicity (revertant colonies/plate; mean ± SEM)” value in data set [3] (co-exposure, 10 μM) is on record as 44.7±6.0 revertant colonies/plate; in data set [3] (co-exposure, 20 μM), 40.0±5.0 revertant colonies/plate; in data set [3] (pre-exposure, 10 μM) it was 51.0±6.6 revertant colonies/plate; in data set [3] (pre-exposure, 20 μM), 53.7±9.3 revertant colonies/plate. Moreover, the “Mutant frequency (sodium azide)” value in data set [3] (co-exposure, 10 μM) turned out to be 0.81; in data set [3] (co-exposure, 20 μM) it was 0.78; in data set [3] (pre-exposure, 10 μM), 0.93. Besides, the “B[a]P mutagenicity (revertant colonies/plate; mean ± SEM)” value in data set [4] (co-exposure, 10 μM) is 279.3±19.5 revertant colonies/plate; in data set [4] (co-exposure, 20 μM), 269.3±9.0 revertant colonies/plate; in data set [4] (pre-exposure, 10 μM), 177.0±11.3 revertant colonies/plate; in data set [4] (pre-exposure, 20 μM) it was 153.7±7.0 revertant colonies/plate. Moreover, the “Mutant frequency (benzo[a]pyrene)” value was determined as 4.43 in data set [4] (co-exposure, 10 μM); 4.41 in data set [4] (co-exposure, 20 μM); 2.81 in data set [4] (pre-exposure, 10 μM); 2.52 in data set [4] (pre-exposure, 20 μM). In data set [4] (co-exposure), the “Antimutagenic potential against B[a]P” value was “no significant activity”.

As to `N#Cc1ccc(-c2ccc(-c3cccs3)o2)cc1F` [Compound 4d, 2-Fluoro-4-(5-(thiophen-2-yl)furan-2-yl)benzonitrile], the “Viability … (% of control)” value was 71.7±5.0 % of control in data set [1] (25 μM), 59.7±4.7 ^a % of control in data set [1] (50 μM) and 3.0±0.2 ^a % of control in data set [1] (100 μM). The “Fluoroarylbichalcophene mutagenicity (revertant colonies/plate; mean ± SEM)” value in data set [2] (10 μM) was found to be 68.7±6.0 revertant colonies/plate; in data set [2] (20 μM), 67.7±6.1 revertant colonies/plate. For the same compound, the “NaN3 mutagenicity (revertant colonies/plate; mean ± SEM)” value in data set [3] (co-exposure, 10 μM) was determined as 47.7±2.7 revertant colonies/plate; in data set [3] (co-exposure, 20 μM), 49.7±6.4 revertant colonies/plate; in data set [3] (pre-exposure, 10 μM), 36.0±2.7 revertant colonies/plate; in data set [3] (pre-exposure, 20 μM), 29.7±4.0 revertant colonies/plate. Also, the “Mutant frequency (sodium azide)” value in data set [3] (co-exposure, 10 μM) amounted to 0.92; in data set [3] (co-exposure, 20 μM), 0.94; in data set [3] (pre-exposure, 10 μM), 0.69; in data set [3] (pre-exposure, 20 μM), 0.56. The “B[a]P mutagenicity (revertant colonies/plate; mean ± SEM)” value in data set [4] (co-exposure, 10 μM) turned out to be 287.7±16.0 revertant colonies/plate; in data set [4] (co-exposure, 20 μM), 204.0±5.3 revertant colonies/plate; in data set [4] (pre-exposure, 10 μM), 271.0±16.5 revertant colonies/plate; in data set [4] (pre-exposure, 20 μM), 271.0±12.2 revertant colonies/plate. Also, the “Mutant frequency (benzo[a]pyrene)” value amounted to 4.38 in data set [4] (co-exposure, 10 μM); 3.29 in data set [4] (co-exposure, 20 μM); 4.12 in data set [4] (pre-exposure, 10 μM); 4.37 in data set [4] (pre-exposure, 20 μM). The “Antimutagenic potential against B[a]P” value in data set [4] (co-exposure) is “no significant activity”.

For the compound `N#Cc1ccc(-c2ccc(-c3cccs3)s2)cc1F` [Compound 4e, 4-(2,2′-Bithiophen-5-yl)-2-fluorobenzonitrile], the “Viability … (% of control)” value in data set [1] (25 μM) was 104.0±9.9 % of control; in data set [1] (50 μM), 64.7±8.1 ^a % of control; in data set [1] (100 μM), 22.3±2.2 ^a % of control. Moreover, the “Fluoroarylbichalcophene mutagenicity (revertant colonies/plate; mean ± SEM)” value stood at 65.3±6.2 revertant colonies/plate in data set [2] (10 μM) and 66.7±6.7 revertant colonies/plate in data set [2] (20 μM). Besides, the “NaN3 mutagenicity (revertant colonies/plate; mean ± SEM)” value in data set [3] (co-exposure, 10 μM) worked out at 36.7±4.7 revertant colonies/plate; in data set [3] (co-exposure, 20 μM) it was 25.0±5.6 revertant colonies/plate; in data set [3] (pre-exposure, 10 μM), 24.7±3.5 revertant colonies/plate; in data set [3] (pre-exposure, 20 μM) it was 21.7±2.1 revertant colonies/plate. In addition, the “Mutant frequency (sodium azide)” value in data set [3] (co-exposure, 10 μM) came out at 0.66; in data set [3] (co-exposure, 20 μM), 0.48; in data set [3] (pre-exposure, 10 μM), 0.44; in data set [3] (pre-exposure, 20 μM) it was 0.42. In addition, the “B[a]P mutagenicity (revertant colonies/plate; mean ± SEM)” value is 282.3±16.6 revertant colonies/plate in data set [4] (co-exposure, 10 μM); 285.0±18.1 revertant colonies/plate in data set [4] (co-exposure, 20 μM); 241.3±11.0 revertant colonies/plate in data set [4] (pre-exposure, 10 μM); 201.0±10.5 revertant colonies/plate in data set [4] (pre-exposure, 20 μM). The “Mutant frequency (benzo[a]pyrene)” value was 4.28 in data set [4] (co-exposure, 10 μM); 4.38 in data set [4] (co-exposure, 20 μM); 3.66 in data set [4] (pre-exposure, 10 μM); 3.09 in data set [4] (pre-exposure, 20 μM). In addition, in data set [4] (co-exposure), the “Antimutagenic potential against B[a]P” value was “no significant activity”.

In the case of `Cl.N=C(N)c1ccc(-c2ccc(-c3ccco3)o2)c(F)c1` [Compound 5a, 4-(2,2′-Bifuran-5-yl)-3-fluorobenzamidine hydrochloride salt], the “Viability … (% of control)” value in data set [1] (25 μM) was 102.3±10.2 % of control; in data set [1] (50 μM), 63.3±9.0 ^a % of control; in data set [1] (100 μM), 32.7±2.7 ^a % of control. In addition, the entries for the “Fluoroarylbichalcophene mutagenicity (revertant colonies/plate; mean ± SEM)” value in data set [2] (10 μM) and in data set [2] (20 μM) were 61.0±4.8 revertant colonies/plate and 65.7±5.8 revertant colonies/plate, respectively. In addition, the “NaN3 mutagenicity (revertant colonies/plate; mean ± SEM)” value in data set [3] (co-exposure, 10 μM) is 73.3±4.1 revertant colonies/plate; in data set [3] (co-exposure, 20 μM), 39.0±8.1 revertant colonies/plate; in data set [3] (pre-exposure, 10 μM) it was 57.7±11.0 revertant colonies/plate; in data set [3] (pre-exposure, 20 μM), 22.3±2.1 revertant colonies/plate. Further, the “Mutant frequency (sodium azide)” value in data set [3] (co-exposure, 20 μM) amounted to 0.76; in data set [3] (pre-exposure, 20 μM), 0.44. Further, the “B[a]P mutagenicity (revertant colonies/plate; mean ± SEM)” value is given as 102.0±12.1 revertant colonies/plate in data set [4] (co-exposure, 10 μM); 98.3±9.5 revertant colonies/plate in data set [4] (co-exposure, 20 μM); 209.7±10.3 revertant colonies/plate in data set [4] (pre-exposure, 10 μM); 201.0±11.0 revertant colonies/plate in data set [4] (pre-exposure, 20 μM). Moreover, the “Mutant frequency (benzo[a]pyrene)” value in data set [4] (co-exposure, 20 μM) came to 1.65; in data set [4] (pre-exposure, 10 μM), 3.26; in data set [4] (pre-exposure, 20 μM), 3.37.

Regarding `Cl.N=C(N)c1ccc(-c2ccc(-c3ccco3)o2)cc1F` [Compound 5b, 4-(2,2′-Bifuran-5-yl)-2-fluorobenzamidine hydrochloride salt], the figures for the “Viability … (% of control)” value in data set [1] (25 μM), in data set [1] (50 μM) and in data set [1] (100 μM) were 101.7±11.3 % of control, 62.0±5.5 ^a % of control and 36.7±2.8 ^a % of control, respectively. Further, the results for the “Fluoroarylbichalcophene mutagenicity (revertant colonies/plate; mean ± SEM)” value in data set [2] (10 μM) and in data set [2] (20 μM) were 68.7±4.0 revertant colonies/plate and 65.0±4.9 revertant colonies/plate, respectively. For the same compound, the “NaN3 mutagenicity (revertant colonies/plate; mean ± SEM)” value in data set [3] (co-exposure, 10 μM) stood at 26.0±2.0 revertant colonies/plate; in data set [3] (co-exposure, 20 μM) it was 21.7±2.5 revertant colonies/plate; in data set [3] (pre-exposure, 10 μM), 126.7±11.2 revertant colonies/plate; in data set [3] (pre-exposure, 20 μM), 40.3±6.5 revertant colonies/plate. Besides, the “Mutant frequency (sodium azide)” value in data set [3] (co-exposure, 10 μM) came out at 0.50; in data set [3] (co-exposure, 20 μM), 0.43; in data set [3] (pre-exposure, 10 μM), 2.45; in data set [3] (pre-exposure, 20 μM), 0.79. The “Antimutagenic potential against NaN3” value in data set [3] (pre-exposure, only at 20 μM) is “strong (40% or more reduction means strong antimutagenic activity)”. Besides, the “B[a]P mutagenicity (revertant colonies/plate; mean ± SEM)” value amounted to 213.7±15.8 revertant colonies/plate in data set [4] (co-exposure, 10 μM); 166.0±6.6 revertant colonies/plate in data set [4] (co-exposure, 20 μM); 178.0±8.2 revertant colonies/plate in data set [4] (pre-exposure, 10 μM); 163.0±7.9 revertant colonies/plate in data set [4] (pre-exposure, 20 μM). The “Mutant frequency (benzo[a]pyrene)” value in data set [4] (co-exposure, 10 μM) was determined as 3.38; in data set [4] (co-exposure, 20 μM) it was 2.58; in data set [4] (pre-exposure, 10 μM), 2.81; in data set [4] (pre-exposure, 20 μM), 2.53.

The values above are taken from PMC4109633 (Drug Design, Development and Therapy, 2014).
